We go through one molecule from ChEMBL document CHEMBL1132613 (J Med Chem, 1999).

The target in experiment [1] is 5-hydroxytryptamine receptor 2B (Homo sapiens, UniProt P41595). Description: Compound was tested for the displacement of [3H]5-HT from clone human 5-hydroxytryptamine 2B receptor. The method in brief: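 Membranes from AV12 cells stably expressing human 5-HT2B, 100–150 μg protein. [3H]-5-HT was about 2 nM (1.7–2.5 nM) final. Buffer was 50 mM Tris pH 7.4 with 3 mM CaCl2, 10 μM pargyline and 0.1% ascorbic acid. Drug dilutions spanned 6 log units. Incubation was 15 min at 37 °C. Nonspecific binding used 10 μM 5-HT or 1-NP. PEI-soaked GF/B filtration, scintillation counting, triplicate, sigmoid nonlinear regression.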

Experiment [2] relates to Rattus norvegicus. As to the kind of experiment: Percentage of animals failing to emit 50 lever presses within 15 min in LSD trained rats at a compound dose of 1.0 mg/kg. It counts as functional. The method in brief:
(§1)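 Male Sprague–Dawley rats (200–220 g) in a two-lever, FR50 food-reinforced task. Rats were trained to discriminate saline from LSD tartrate (0.08 mg/kg), DOI HCl (0.4 mg/kg) or LY293284 (0.025 mg/kg) in 15-min sessions. %SDL is the share of rats making over 80% of presses on the drug lever. %D is the share failing to make 50 presses within 15 min. ED50 by Litchfield–Wilcoxon log-probit.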

The test system of experiment [3] is Rattus norvegicus. Description: Percentage of animals failing to emit 50 lever presses within 15 min in LSD trained rats at a compound dose of 2.0 mg/kg. It counts as functional. The method in brief: as §1
Experiment [4] relates to Rattus norvegicus. As to the kind of experiment: Percentage of animals failing to emit 50 lever presses within 15 min in LSD trained rats at a compound dose of 4.0 mg/kg. It counts as functional. Summed up: (§2)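 Two-lever drug discrimination in male Sprague–Dawley rats (200–220 g at start), trained against saline on LSD tartrate (0.08 mg/kg), DOI HCl (0.4 mg/kg) or LY293284 (0.025 mg/kg). FR50 food-pellet reinforcement, levers counterbalanced, 15-min sessions at 22–24 °C. %D is the share of tested rats not completing 50 lever presses within 15 min.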

In experiment [5] the test system is Rattus norvegicus. As to the kind of experiment: Percentage of animals failing to emit 50 lever presses within 15 min in LSD trained rats at a compound dose of 8.0 mg/kg. It counts as functional. Summed up:
as §2

Experiment [6] deals with Rattus norvegicus. Description: Percentage of animals failing to emit 50 lever presses within 15 min in […] trained rats at a compound dose of 16 mg/kg. It counts as functional. The method in brief: as §2
In experiment [7] the test system is Rattus norvegicus. Description: Percentage of animals emitting >80% of lever presses in DOI trained rats at a compound dose of 25.3 uM/Kg. It counts as functional. The method in brief:
as §1

The subject of experiment [8] is Rattus norvegicus. Description: Percentage of animals emitting >80% of lever presses in LSD trained rats at a compound dose of 1.58 uM/Kg. It counts as functional. The method in brief:
as §1

Experiment [9] relates to Rattus norvegicus. As to the kind of experiment: Percentage of animals emitting >80% of lever presses in LSD trained rats at a compound dose of 3.16 uM/Kg. It counts as functional. Summed up:
as §1

Experiment [10] relates to Rattus norvegicus. As to the kind of experiment: Percentage of animals emitting >80% of lever presses in LSD trained rats at a compound dose of 50.6 uM/Kg. It counts as functional. The method in brief:
as §1

Experiment [11] deals with Rattus norvegicus. As to the kind of experiment: Percentage of animals emitting >80% of lever presses in […] trained rats at a compound dose of 25.3 uM/Kg. It counts as functional. Summed up: as §1

Chain of 5-hydroxytryptamine receptor 2B (P41595 whole entry): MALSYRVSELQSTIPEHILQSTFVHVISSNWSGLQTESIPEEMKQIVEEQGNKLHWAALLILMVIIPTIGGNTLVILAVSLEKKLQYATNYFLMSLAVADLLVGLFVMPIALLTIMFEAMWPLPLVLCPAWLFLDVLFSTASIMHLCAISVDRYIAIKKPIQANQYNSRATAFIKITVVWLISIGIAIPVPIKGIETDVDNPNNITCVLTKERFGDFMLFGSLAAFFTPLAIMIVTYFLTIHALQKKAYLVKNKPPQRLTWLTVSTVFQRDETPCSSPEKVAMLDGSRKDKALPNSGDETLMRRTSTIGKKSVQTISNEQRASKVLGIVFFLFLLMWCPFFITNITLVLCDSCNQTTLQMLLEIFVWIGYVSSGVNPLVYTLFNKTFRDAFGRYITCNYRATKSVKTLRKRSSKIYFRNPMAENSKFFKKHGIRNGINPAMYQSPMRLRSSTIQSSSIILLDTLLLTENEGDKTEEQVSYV

Molecule `CN(C)CCc1c[nH]c2sccc12` returned a Ki in [1] of 483 nM. Besides, the D in experiment [2], in [3], in experiment [4], in experiment [5] and in experiment [6] was 0% in each case. Besides, the SDL in [7] is on record as 0%; in experiment [8], 14%; in experiment [9], 7.7%; in [10], 16.7%; in experiment [11], 58%.
